Experimental findings from ChEMBL document CHEMBL1944532, “Synthesis and evaluation of anticancer activity of some novel 6-aryl-2-(p-sulfamylphenyl)-pyridazin-3(2H)-ones” (Eur J Med Chem, 2012) are described below.

In general, GI50 refers to the concentration that inhibits growth by half.

In one experiment the test system is NCI-H522. Briefly: Cytotoxicity against human NCI-H522 cells after 48 hrs by SRB assay. It counts as functional. Conditions: NCI-H522, 48 h, read-out: GI50. The method, boiled down:
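NCI five-dose screen on the ~60-line human tumor panel. Cells grown in RPMI-1640 with 5% fetal calf serum and 2 mM L-glutamine, seeded at line-dependent density and preincubated 24 h. Compound added from DMSO at 10-fold dilutions from 10^-4 to 10^-8 M, continuous exposure 48 h. Growth read by sulforhodamine B protein stain. GI50, TGI and LC50 derived per line.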

A further experiment deals with SR. Briefly: Cytotoxicity against human SR cells after 48 hrs by SRB assay. It counts as functional. Conditions: read-out: GI50. The gist of the method:
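NCI 60-cell-line five-dose screen. Cells were grown in 1640 medium with 5% fetal calf serum and 2 mM L-glutamine, with inoculum density set by cell line, and pre-incubated 24 h. Compound in DMSO was added at 10^-4 to 10^-8 M (10-fold steps) with 48 h continuous exposure. Growth was read by SRB protein assay, and GI50, TGI and LC50 were derived from dose-response.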
(In general: The SRB assay estimates cell density from bound dye.)

With `O=c1[nH]cc(F)c(=O)[nH]1` [FLUOROURACIL], the GI50 was found to be 7.28 µM in the experiment on NCI-H522 and 0.0238 µM in the experiment with SR.
